Pf gamet viab – late stage P. falciparum gametocyte viability inhibitors, primary screen, ATP luminescence, HTS | P. falciparum stage V gametocytes, 24 h | inhibition, % at 10.9 µM | actives 0.065% (n = 150,000);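 active = inhibition above the mean plus 3 SD of compounds within the control limits, set per campaign, cut at about 38% in these data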;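 also: 0% = DMSO wells and 100% = medium only without gametocytes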
STAT1 activator – STAT1 signaling activators, primary screen, cell-based, HTS, luciferase reporter; actives 2.6% (n = 200,000); activation (% of control), % at 5.5 µM; NIH 3T3 STAT1-luciferase reporter, IFN-gamma, luminescence; 100% = IFN-gamma alone, no compound;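 active = activation above the screen-wide mean activation plus 3 SD, cut at about 130% in these data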;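 also: raw ratio to IFN-gamma control signal so 100% means no change and 0% no light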
FLuc inh counter – firefly luciferase enzyme inhibitors, primary screen, artefact control for luciferase-based inhibitor screens, biochemical, luminescence, ATPLite; inhibition, % at 10 µM; actives 1.5% (n = 200,000); 10 min; Luciferin 4-monooxygenase (Photinus pyralis), P08659;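 active = inhibition above about 50% when tested at 10 µM, limit read from the data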
Target sequence (P08659 whole entry, looked up): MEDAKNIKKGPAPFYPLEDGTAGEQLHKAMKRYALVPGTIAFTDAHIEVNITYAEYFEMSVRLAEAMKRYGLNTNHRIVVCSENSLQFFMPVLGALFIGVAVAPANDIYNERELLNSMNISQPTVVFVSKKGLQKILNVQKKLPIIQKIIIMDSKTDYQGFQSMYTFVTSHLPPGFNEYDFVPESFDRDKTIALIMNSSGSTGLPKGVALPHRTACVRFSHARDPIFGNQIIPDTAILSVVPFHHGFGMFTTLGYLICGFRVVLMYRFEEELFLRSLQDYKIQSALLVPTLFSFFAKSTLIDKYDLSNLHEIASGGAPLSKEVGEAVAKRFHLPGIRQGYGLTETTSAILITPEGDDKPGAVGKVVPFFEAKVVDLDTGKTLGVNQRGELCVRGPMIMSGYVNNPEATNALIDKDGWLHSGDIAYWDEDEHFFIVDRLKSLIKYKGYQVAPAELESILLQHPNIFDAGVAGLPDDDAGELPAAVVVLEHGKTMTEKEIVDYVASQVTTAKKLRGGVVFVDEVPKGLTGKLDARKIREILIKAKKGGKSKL
APP 5'UTR act – activators of APP 5'UTR luciferase reporter, primary screen, SH-SY5Y cells; actives 1% (n = 190,000); SH-SY5Y APP 5'UTR luciferase reporter, luminescence; zero percent = DMSO vehicle wells; activation, % at 2 µM;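 active = activation above a set limit, based on mean plus 3 SD of controls, cut at about 140% in these data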
NF-kB expr up – activators of NF-kB expression in neurons, primary screen, cell-based, HTS; actives 1.6% (n = 190,000); fold change at 12.5 µM; human neuronal cells, NF-kB reporter expression; stronger effect = higher value; in the data active = fold change above about 3.3
FLuc act counter – FLuc activators, initial screening, artefact control for FLuc-dependent activation tests, biochemical, ATPlite luminescence; ATPlite luciferase biochemical, 10 min; 0 = ATP-free wells, 1 = DMSO control; activation factor at 10 µM; 200,000 tested, under 10 active; Luciferin 4-monooxygenase (Photinus pyralis), P08659; AID 1027, 2008;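 active = luciferase activation factor, scaled between plate controls, of at least 2 with compound at 10 µM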
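Material: Luciferase/luciferin reagent mix | Doses: Test compounds dosed from 2 mM stocks in 100% DMSO | Timing: 10 min incubation after luciferase reagent addition, room temperature | Measured by: Luminescence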
* marks the source's active call; other numbers are inactive results; x = not tested or not shown. Shown are actives, neighbours in structure and some others; about 3.5% of the full set was active somewhere.

SMILES | Pf gamet viab | STAT1 activator | FLuc inh counter | APP 5'UTR act | NF-kB expr up | FLuc act counter
Cn1cccc1/C=C1\Cc2ccccc2C1=O | -2 | 140* | 58* | 184* | 7.2* | 0.4
O=C(COC(=O)c1ccccn1)c1ccc(Br)cc1 | 9 | 102 | 63* | 4 | 1.1 | 0.4
O=C(Nc1ccccc1)Nc1cccc2nsnc12 | x | 140* | 28 | 121 | 4.3* | 0.7
Cn1c(SCc2ccccc2[N+](=O)[O-])nnc1-c1cccnc1 | 2 | 114 | -8 | 25 | 1.5 | 1.1
Cc1nn(-c2ccccc2)c(N)c1-c1ccccc1 | -7 | 113 | 73* | 7 | 2.6 | 0.3
CCOc1ccc2nc(N3C(=O)CNC3=S)sc2c1 | 15 | x | x | x | x | x
Cc1nn(-c2nc3ccccc3s2)c(N)c1-c1ccccc1 | -5 | 143* | 52* | 122 | 7.6* | 0.5
O=C(/C=C\Nc1ccccn1)c1ccc(Cl)cc1 | x | 50 | 91* | 175* | 1.8 | 0.1
CC(C)(CO)CNC(=O)c1ccc2nc(Cc3cccc(Cl)c3)oc2c1 | -2 | x | x | x | x | x
Nc1ccc2nc(-c3ccccc3)[nH]c2c1 | -9 | 131* | 57* | 57 | 1.2 | 0.4
COC(=O)C1=C(C(=O)OC)[C@@H]2Nc3ccccc3[C@@]23C[C@@H](C(=O)OC)N(C(=O)c2ccco2)C3=N1 | -8 | x | x | x | x | x
O=C(CCN1CCOCC1)c1ccc2c(c1)OCCO2 | x | 96 | -9 | 14 | 1.1 | 1.1
CS(=O)(=O)N(Cc1nc(-c2ccc(F)cc2)no1)c1ccccc1Cl | -3 | x | x | x | x | x
Cc1ccc(C(=O)Nc2ccc3c(c2)CCC3)cc1 | -16 | 40 | 90* | 154* | 6.4* | 0.1
O=C(c1cc(-c2ccccc2)on1)N1CCCC1 | x | 132* | 46 | 61 | 4.1* | 0.5
Cc1ccc(C(=O)Nc2ccc3c(c2)OCO3)cc1 | x | 82 | 88* | 142* | 4.9* | 0.1
Cc1ccc(C(=O)NC(=S)NCC2CCCO2)cc1 (centres undefined) | -6 | 129* | -1 | 31 | 2.5 | 1
COc1ccc(Cl)cc1C(=O)Nc1ccc2c(c1)OCCO2 | 14 | x | x | x | x | x
CC(=O)CCc1ccc(OCCCOc2cccc3cccnc23)cc1 | 2 | x | x | x | x | x
O=C(Nc1nonc1-c1ccc(Cl)cc1)c1ccccc1 | -6 | 99 | -7 | 0 | 1.3 | 1.1
CCOC(=O)c1sc(NC(=O)c2ccc(C)o2)nc1C | x | 123 | 69* | 85 | 3.2 | 0.3
CCOC(=O)N1N=C(c2ccccc2)CC1(O)C(C)(F)F (centres undefined) | x | 103 | 0 | 3 | 1.1 | 1
CCOC(=O)c1sc(NC(=O)c2cc3c(s2)CCC(C)C3)nc1C (centres undefined) | x | 98 | 0 | 16 | 1.7 | 1
O=C(NCCc1ccccc1)c1cc(-c2ccco2)on1 | x | 132* | 6 | 117 | 5.8* | 0.9
CCOc1ccc(-c2nnc(-c3ccco3)o2)cc1OCC | 28 | 125 | -1 | 15 | 1.8 | 1
SMILES | Pf gamet viab | STAT1 activator | FLuc inh counter | APP 5'UTR act | NF-kB expr up | FLuc act counter
COc1cc(/C=N/NC(=O)c2cc(-c3c(C)nn(-c4ccccc4)c3C)n[nH]2)ccc1O | -16 | 209* | 13 | -6 | 0.73 | 0.9
COc1cc(C=O)ccc1OCCCOc1ccc([N+](=O)[O-])cc1 | x | 95 | -4 | -15 | 0.89 | 1
N#CC(=C=[N-])c1nc2ccccc2nc1-[n+]1cccc(NC(=O)c2ccccc2)c1 | 3 | x | x | x | x | x
O=[N+]([O-])c1cccc(-c2cn3nc(-c4ccccc4)c(-c4ccccc4)nc3n2)c1 | -5 | x | x | x | x | x
COc1ccccc1NC(=O)Cn1nc(Cc2cccnc2)c2ccccc2c1=O | 3 | x | x | x | x | x
CCOC(=O)c1ccc(COc2ccc(C(C)C)cc2)o1 | -17 | 111 | -1 | 134 | 2.1 | 1
CCOc1ccccc1CN1CCN(Cc2cn(C)nc2-c2ccccc2)CC1CCO (centres undefined) | -6 | 98 | -6 | -2 | 1 | 1.1
COc1ccc(CCNC(=O)c2cc(-c3ccco3)on2)cc1OC | -2 | 108 | -3 | 5 | 4.5* | 1
CCSc1cc(N2CCCC2)nc(-c2ccc(Cl)cc2)n1 | -14 | x | x | x | x | x
Oc1ccccc1/C=N/Nc1cccc2cccnc12 | x | 90 | 44 | 89 | 12* | 0.6
COc1ccccc1NC(=S)NNC(=S)Nc1ccc(OC(F)F)cc1 | 8 | 109 | 0 | -7 | 1.3 | 1
COC(=O)Nc1nnc(-c2ccccc2Cl)s1 | 7 | 127 | 55* | 53 | 2.4 | 0.4
Clc1ccc(-c2nnc(N3CCCC3)nn2)cc1 | x | 137* | 23 | 44 | 4.6* | 0.8
COc1ccccc1NS(=O)(=O)c1cc(NC(=O)Cn2cnc3c2c(=O)n(C)c(=O)n3C)ccc1C | -33 | 103 | -5 | -20 | 0.86 | 1
CCOc1ccc(-c2ccc(SCC(=O)Nc3nnc(CC)s3)nn2)cc1 | -25 | 113 | 65* | 115 | 2.8 | 0.3
COc1ccccc1C(=O)Nc1ccc2c(c1)OCO2 | x | 132* | 31 | 91 | 2.6 | 0.7
O=C(Cn1c(=O)oc2ccccc21)Nc1ccc(F)cc1 | -3 | x | x | x | x | x
O=C(OCc1ccc([N+](=O)[O-])cc1Cl)c1cnccn1 | -11 | x | x | x | x | x
O=C(c1ccccc1)c1cc2ccccc2o1 | x | 131* | 12 | 47 | 2.2 | 0.9
CC(=O)N1CCC(=NNc2nc3ccccc3s2)CC1 | x | 136* | 13 | 108 | 2.1 | 0.9
C(=N\Nc1nc2ccccc2[nH]1)/c1ccccn1 | x | 13 | 96* | 72 | 0.9 | 0
O=C(N/N=C/c1ccc2c(c1)OCO2)c1cc(-c2ccc(F)cc2)nc2ccccc12 | -24 | 98 | 13 | -3 | 1.4 | 0.9
CCOC(=O)C1CCCN(C(=O)c2ccc3c(c2)N(Cc2ccccc2)C(=O)c2ccccc2S3=O)C1 (centres undefined) | x | 114 | -3 | 2 | 0.99 | 1
O=C(NCCSc1ccccn1)c1ccc(Cl)cc1 | 3 | 121 | 22 | 209* | 6.1* | 0.8
COc1ccccc1-c1cc(SC)c(C#N)c(=O)o1 | x | 133* | -6 | -1 | 1.7 | 1.1
SMILES | Pf gamet viab | STAT1 activator | FLuc inh counter | APP 5'UTR act | NF-kB expr up | FLuc act counter
O=C(/C=C/N1CCOCC1)c1coc2ccccc12 | x | 136* | 54* | 49 | 2.4 | 0.5
CCCCCOC(=O)C1=C(C)NC(=O)NC1c1ccc(OC)cc1 (centres undefined) | -13 | x | x | x | x | x
CC1(C(=O)N2CCN(Cc3ccccc3Cl)CC2)CC1(Cl)Cl (centres undefined) | 3 | x | x | x | x | x
COc1ccc(C(=O)Nc2cc3c(oc2=O)CCCC3=O)cc1 | -20 | 138* | 4 | 10 | 1.2 | 1
CC(C)(C)c1ccc(-c2noc(-c3ccno3)n2)cc1 | -14 | x | x | x | x | x
CC(=O)Oc1c(Cl)cc(Cl)cc1/C=C/c1ccc2ccccc2n1 | 9 | 100 | -6 | 2 | 1.6 | 1.1
CC(=O)c1cccc(NC(=O)c2ccoc2C)c1 | x | 97 | -3 | -16 | 1.3 | 1
C=CCN(CC=C)C(=O)c1ccc(OC2CCN(C(C)=O)CC2)c(OC)c1 | 10 | x | x | x | x | x
COc1ccc(-c2cc(-c3cc(F)ccc3O)[nH]n2)cc1OC | x | 106 | -1 | 136* | 2.9 | 1

Screening data as filed in PubChem.
